In ChEMBL document CHEMBL3098105, “7,7'-Diazaindirubin--a small molecule inhibitor of casein kinase 2 in vitro and in cells” (Bioorg Med Chem, 2014):

Assays:
[1] = target: Glycogen synthase kinase-3 alpha (Homo sapiens) (UniProt P49840); assay: Inhibition of human GSK3alpha assessed as residual activity at 1 uM relative to control
[2] = target: Serine/threonine-protein kinase 10 (Homo sapiens) (UniProt O94804); assay: Inhibition of human LOK assessed as residual activity at 1 uM relative to control
[3] = target: Serine/threonine-protein kinase pim-1 (Homo sapiens) (UniProt P11309); assay: Inhibition of human Pim-1 assessed as residual activity at 1 uM relative to control
[4] = target: Serine/threonine-protein kinase 4 (Homo sapiens) (UniProt Q13043); assay: Inhibition of human MST1 assessed as residual activity at 1 uM relative to control
[5] = target: Protein kinase C beta type (Homo sapiens) (UniProt P05771); assay: Inhibition of human PKCbeta2 assessed as residual activity at 1 uM relative to control
[6] = target: Aurora kinase B (Homo sapiens) (UniProt Q96GD4); assay: Inhibition of Aurora-B (unknown origin) assessed as residual activity at 10 uM relative to control
[7] = target: Mitogen-activated protein kinase 14 (Homo sapiens) (UniProt Q16539); assay: Inhibition of human SAPK2alpha assessed as residual activity at 1 uM relative to control
[8] = target: Serine/threonine-protein kinase Sgk2 (Homo sapiens) (UniProt Q9HBY8); assay: Inhibition of human SGK2 assessed as residual activity at 1 uM relative to control
[9] = target: Eukaryotic elongation factor 2 kinase (Homo sapiens) (UniProt O00418); assay: Inhibition of human eEF-2K assessed as residual activity at 1 uM relative to control
[10] = target: Serine/threonine-protein kinase SIK1 (Homo sapiens) (UniProt P57059); assay: Inhibition of human SIK assessed as residual activity at 1 uM relative to control
[11] = target: Receptor tyrosine-protein kinase erbB-2 (Homo sapiens) (UniProt P04626); assay: Inhibition of ERBB2 (unknown origin) assessed as residual activity at 10 uM relative to control
[12] = target: Calcium/calmodulin-dependent protein kinase type 1D (Homo sapiens) (UniProt Q8IU85); assay: Inhibition of human CaMK1delta assessed as residual activity at 1 uM relative to control
[13] = target: Cytoplasmic tyrosine-protein kinase BMX (Homo sapiens) (UniProt P51813); assay: Inhibition of human Bmx assessed as residual activity at 1 uM relative to control
[14] = target: MAP kinase-activated protein kinase 2 (Homo sapiens) (UniProt P49137); assay: Inhibition of human MAPKAP-K2 assessed as residual activity at 1 uM relative to control
[15] = target: Proto-oncogene tyrosine-protein kinase Src (Homo sapiens) (UniProt P12931); assay: Inhibition of SRC (unknown origin) assessed as residual activity at 10 uM relative to control
[16] = target: Ribosomal protein S6 kinase alpha-4 (Homo sapiens) (UniProt O75676); assay: Inhibition of human MSK2 assessed as residual activity at 1 uM relative to control
[17] = target: Tyrosine-protein kinase JAK3 (Homo sapiens) (UniProt P52333); assay: Inhibition of human JAK3 assessed as residual activity at 1 uM relative to control
RPMI-8226 = assay: Antiproliferative activity against human RPMI8226 cells after 3 days by sulforhodamine B assay; assay type: functional; conditions: RPMI-8226, 72 h
Summary of the method: (§1)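 Tested in the NCI 60 cell line panel. GI50 is the concentration giving 50% inhibition of cell growth, and values are the mean of two series of tests.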

[18] = target: Death-associated protein kinase 1 (Homo sapiens) (UniProt P53355); assay: Inhibition of human DAPK1 assessed as residual activity at 1 uM relative to control
M14 = assay: Antiproliferative activity against human M14 cells after 3 days by sulforhodamine B assay; assay type: functional; conditions: M14, 72 h; summary of the method: as §1
[19] = target: Aurora kinase B (Homo sapiens) (UniProt Q96GD4); assay: Inhibition of Aurora-B (unknown origin) assessed as residual activity at 1 uM relative to control
OVCAR-8 = assay: Antiproliferative activity against human OVCAR8 cells after 3 days by sulforhodamine B assay; assay type: functional; conditions: OVCAR-8, 72 h; summary of the method: as §1
MCF7 = assay: Cell cycle arrest in human MCF7 cells assessed as accumulation at S phase at 0.25 uM after 24 hrs using propidium iodide staining by FACS analysis (reference value: 18.59%); assay type: functional
[20] = target: Serine/threonine-protein kinase B-raf (Homo sapiens) (UniProt P15056); assay: Inhibition of wild type B-RAF (unknown origin) assessed as residual activity at 10 uM relative to control
[21] = target: Fibroblast growth factor receptor 2 (Homo sapiens) (UniProt P21802); assay: Inhibition of human FGFR2 assessed as residual activity at 1 uM relative to control
[22] = target: Misshapen-like kinase 1 (Homo sapiens) (UniProt Q8N4C8); assay: Inhibition of human MINK assessed as residual activity at 1 uM relative to control
[23] = target: Serine/threonine-protein kinase PLK2 (Homo sapiens) (UniProt Q9NYY3); assay: Inhibition of human Snk assessed as residual activity at 1 uM relative to control
[24] = target: Protein kinase C beta type (Homo sapiens) (UniProt P05771); assay: Inhibition of human PKCbeta1 assessed as residual activity at 1 uM relative to control
[25] = Antiproliferative activity against human OVCAR5 cells after 3 days by sulforhodamine B assay; assay type: functional; conditions: OVCAR-5, 72 h; summary of the method: as §1
[26] = target: Homeodomain-interacting protein kinase 3 (Homo sapiens) (UniProt Q9H422); assay: Inhibition of human HIPK3 assessed as residual activity at 1 uM relative to control
[27] = target: Protein kinase C eta type (Homo sapiens) (UniProt P24723); assay: Inhibition of human PKCeta assessed as residual activity at 1 uM relative to control
[28] = target: Death-associated protein kinase 2 (Homo sapiens) (UniProt Q9UIK4); assay: Inhibition of human DAPK2 assessed as residual activity at 1 uM relative to control
[29] = target: Serine/threonine-protein kinase ULK2 (Homo sapiens) (UniProt Q8IYT8); assay: Inhibition of human ULK2 assessed as residual activity at 1 uM relative to control
[30] = Antiproliferative activity against human RXF393 cells after 3 days by sulforhodamine B assay; assay type: functional; conditions: RXF 393, 72 h; summary of the method: as §1
[31] = target: RAF proto-oncogene serine/threonine-protein kinase (Homo sapiens) (UniProt P04049); assay: Inhibition of human c-RAF assessed as residual activity at 1 uM relative to control
[32] = target: Casein kinase I isoform gamma-1 (Homo sapiens) (UniProt Q9HCP0); assay: Inhibition of human CK1gamma1 assessed as residual activity at 1 uM relative to control
[33] = target: Maternal embryonic leucine zipper kinase (Homo sapiens) (UniProt Q14680); assay: Inhibition of human MELK assessed as residual activity at 1 uM relative to control
[34] = target: Casein kinase II subunit alpha' (Homo sapiens) (UniProt P19784); assay: Inhibition of human CK2a2 assessed as residual activity at 1 uM relative to control
[35] = target: Ribosomal protein S6 kinase alpha-5 (Homo sapiens) (UniProt O75582); assay: Inhibition of human MSK1 assessed as residual activity at 1 uM relative to control

Chain of Protein kinase C beta type (Homo sapiens) (P05771 2-671 limits assumed): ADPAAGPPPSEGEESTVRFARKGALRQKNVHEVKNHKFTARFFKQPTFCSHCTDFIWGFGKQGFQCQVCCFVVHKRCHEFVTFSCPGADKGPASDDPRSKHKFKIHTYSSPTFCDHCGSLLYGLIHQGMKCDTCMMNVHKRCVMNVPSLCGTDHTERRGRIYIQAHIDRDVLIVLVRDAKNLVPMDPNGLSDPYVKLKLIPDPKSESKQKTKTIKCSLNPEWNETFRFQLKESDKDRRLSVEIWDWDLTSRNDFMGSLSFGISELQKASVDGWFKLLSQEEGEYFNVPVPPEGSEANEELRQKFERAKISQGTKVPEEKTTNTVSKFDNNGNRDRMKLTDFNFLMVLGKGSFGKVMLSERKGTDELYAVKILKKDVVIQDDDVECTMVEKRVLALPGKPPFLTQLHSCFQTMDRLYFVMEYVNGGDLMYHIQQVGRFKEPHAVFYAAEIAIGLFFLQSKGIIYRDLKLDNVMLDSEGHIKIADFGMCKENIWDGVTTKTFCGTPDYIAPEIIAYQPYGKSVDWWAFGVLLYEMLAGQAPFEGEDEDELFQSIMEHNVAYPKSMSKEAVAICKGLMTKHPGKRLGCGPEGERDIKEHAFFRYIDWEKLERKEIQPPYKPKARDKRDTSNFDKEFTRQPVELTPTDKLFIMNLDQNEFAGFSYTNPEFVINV
Chain of Aurora kinase B (Homo sapiens) (Q96GD4 whole entry): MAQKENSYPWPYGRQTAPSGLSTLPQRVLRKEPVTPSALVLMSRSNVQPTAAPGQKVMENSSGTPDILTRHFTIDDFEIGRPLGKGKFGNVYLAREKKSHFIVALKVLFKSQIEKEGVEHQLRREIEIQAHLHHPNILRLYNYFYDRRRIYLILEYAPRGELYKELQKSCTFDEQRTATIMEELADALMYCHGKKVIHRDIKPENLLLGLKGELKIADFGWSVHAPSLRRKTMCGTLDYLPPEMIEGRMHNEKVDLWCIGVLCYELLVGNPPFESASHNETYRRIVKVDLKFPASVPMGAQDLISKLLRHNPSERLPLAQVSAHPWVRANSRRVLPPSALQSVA
Chain of Homeodomain-interacting protein kinase 3 (Homo sapiens) (Q9H422 whole entry, looked up): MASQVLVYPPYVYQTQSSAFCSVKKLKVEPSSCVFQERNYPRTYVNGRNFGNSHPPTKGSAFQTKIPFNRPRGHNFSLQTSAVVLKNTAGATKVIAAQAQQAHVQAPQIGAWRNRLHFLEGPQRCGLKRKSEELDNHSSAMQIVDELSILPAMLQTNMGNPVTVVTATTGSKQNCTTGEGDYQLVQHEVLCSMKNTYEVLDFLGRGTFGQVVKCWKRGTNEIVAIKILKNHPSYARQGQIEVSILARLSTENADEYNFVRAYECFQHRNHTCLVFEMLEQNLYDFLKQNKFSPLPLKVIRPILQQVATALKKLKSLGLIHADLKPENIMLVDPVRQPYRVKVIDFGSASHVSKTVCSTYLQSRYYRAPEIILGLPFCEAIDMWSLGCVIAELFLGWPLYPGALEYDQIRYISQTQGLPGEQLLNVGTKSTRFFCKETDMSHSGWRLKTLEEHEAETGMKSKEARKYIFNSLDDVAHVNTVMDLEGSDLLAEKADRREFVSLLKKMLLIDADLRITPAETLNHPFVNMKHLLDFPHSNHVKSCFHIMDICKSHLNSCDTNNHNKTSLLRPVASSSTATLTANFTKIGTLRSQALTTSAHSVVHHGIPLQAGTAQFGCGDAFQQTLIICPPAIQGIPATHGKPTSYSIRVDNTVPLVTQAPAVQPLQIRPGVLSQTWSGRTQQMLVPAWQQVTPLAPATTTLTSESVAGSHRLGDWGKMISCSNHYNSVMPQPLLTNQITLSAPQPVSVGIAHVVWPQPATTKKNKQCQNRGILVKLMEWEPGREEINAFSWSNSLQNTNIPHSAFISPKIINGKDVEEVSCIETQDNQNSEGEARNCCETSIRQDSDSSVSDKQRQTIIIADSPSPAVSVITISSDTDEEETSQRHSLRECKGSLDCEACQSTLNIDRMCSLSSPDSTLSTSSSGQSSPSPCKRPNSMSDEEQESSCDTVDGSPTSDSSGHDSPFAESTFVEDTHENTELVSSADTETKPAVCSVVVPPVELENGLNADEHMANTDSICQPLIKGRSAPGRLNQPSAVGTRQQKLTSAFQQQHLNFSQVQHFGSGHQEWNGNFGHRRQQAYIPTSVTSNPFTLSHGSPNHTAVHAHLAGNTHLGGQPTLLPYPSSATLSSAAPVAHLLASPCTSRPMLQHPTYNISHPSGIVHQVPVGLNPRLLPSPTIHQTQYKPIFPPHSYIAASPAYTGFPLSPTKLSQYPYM
Chain of Protein kinase C eta type (Homo sapiens) (P24723 whole entry): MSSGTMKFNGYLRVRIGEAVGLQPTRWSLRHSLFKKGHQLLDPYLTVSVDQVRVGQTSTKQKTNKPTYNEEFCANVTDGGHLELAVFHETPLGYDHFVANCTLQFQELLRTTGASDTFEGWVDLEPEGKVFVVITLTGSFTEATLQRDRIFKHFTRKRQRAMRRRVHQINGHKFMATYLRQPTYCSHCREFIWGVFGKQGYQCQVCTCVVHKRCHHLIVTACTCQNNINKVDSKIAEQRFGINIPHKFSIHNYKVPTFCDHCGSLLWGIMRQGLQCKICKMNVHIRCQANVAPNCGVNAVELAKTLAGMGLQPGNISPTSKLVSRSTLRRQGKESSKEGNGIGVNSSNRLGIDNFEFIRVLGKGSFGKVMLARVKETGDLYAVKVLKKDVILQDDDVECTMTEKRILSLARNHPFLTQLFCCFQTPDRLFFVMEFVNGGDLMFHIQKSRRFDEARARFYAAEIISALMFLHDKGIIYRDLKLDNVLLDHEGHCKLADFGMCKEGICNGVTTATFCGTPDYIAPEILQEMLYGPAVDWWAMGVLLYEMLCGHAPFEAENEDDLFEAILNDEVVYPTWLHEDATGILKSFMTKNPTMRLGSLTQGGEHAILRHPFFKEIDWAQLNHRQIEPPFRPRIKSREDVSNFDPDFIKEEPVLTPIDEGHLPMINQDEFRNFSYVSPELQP
Chain of Serine/threonine-protein kinase ULK2 (Homo sapiens) (Q8IYT8 whole entry): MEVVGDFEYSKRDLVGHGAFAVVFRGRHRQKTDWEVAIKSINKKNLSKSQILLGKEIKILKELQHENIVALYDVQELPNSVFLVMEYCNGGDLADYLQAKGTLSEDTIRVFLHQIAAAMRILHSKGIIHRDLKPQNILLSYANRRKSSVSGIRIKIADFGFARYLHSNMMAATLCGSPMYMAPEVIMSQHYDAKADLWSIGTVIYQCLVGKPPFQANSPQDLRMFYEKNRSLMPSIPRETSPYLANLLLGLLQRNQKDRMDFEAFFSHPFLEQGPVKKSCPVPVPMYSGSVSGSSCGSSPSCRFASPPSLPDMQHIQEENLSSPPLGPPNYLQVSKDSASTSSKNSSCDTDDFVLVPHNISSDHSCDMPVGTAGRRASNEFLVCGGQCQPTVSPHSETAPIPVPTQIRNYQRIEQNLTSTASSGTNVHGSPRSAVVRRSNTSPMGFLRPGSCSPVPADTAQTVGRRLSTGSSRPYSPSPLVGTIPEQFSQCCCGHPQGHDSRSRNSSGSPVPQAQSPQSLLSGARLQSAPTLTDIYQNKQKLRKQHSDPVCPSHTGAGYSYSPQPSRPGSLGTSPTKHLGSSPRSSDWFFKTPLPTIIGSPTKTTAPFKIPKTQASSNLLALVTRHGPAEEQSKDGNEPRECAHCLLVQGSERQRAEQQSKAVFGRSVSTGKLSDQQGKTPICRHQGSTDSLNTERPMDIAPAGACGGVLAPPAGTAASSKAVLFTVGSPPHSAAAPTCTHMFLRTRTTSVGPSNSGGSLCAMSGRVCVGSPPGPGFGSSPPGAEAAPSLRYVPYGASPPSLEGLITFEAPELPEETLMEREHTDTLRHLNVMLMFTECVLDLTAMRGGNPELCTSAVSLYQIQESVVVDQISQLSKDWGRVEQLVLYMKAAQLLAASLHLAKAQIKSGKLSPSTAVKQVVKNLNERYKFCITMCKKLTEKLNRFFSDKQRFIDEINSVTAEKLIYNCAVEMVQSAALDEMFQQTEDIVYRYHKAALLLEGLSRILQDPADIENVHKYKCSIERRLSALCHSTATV
Chain of Eukaryotic elongation factor 2 kinase (Homo sapiens) (O00418 whole entry): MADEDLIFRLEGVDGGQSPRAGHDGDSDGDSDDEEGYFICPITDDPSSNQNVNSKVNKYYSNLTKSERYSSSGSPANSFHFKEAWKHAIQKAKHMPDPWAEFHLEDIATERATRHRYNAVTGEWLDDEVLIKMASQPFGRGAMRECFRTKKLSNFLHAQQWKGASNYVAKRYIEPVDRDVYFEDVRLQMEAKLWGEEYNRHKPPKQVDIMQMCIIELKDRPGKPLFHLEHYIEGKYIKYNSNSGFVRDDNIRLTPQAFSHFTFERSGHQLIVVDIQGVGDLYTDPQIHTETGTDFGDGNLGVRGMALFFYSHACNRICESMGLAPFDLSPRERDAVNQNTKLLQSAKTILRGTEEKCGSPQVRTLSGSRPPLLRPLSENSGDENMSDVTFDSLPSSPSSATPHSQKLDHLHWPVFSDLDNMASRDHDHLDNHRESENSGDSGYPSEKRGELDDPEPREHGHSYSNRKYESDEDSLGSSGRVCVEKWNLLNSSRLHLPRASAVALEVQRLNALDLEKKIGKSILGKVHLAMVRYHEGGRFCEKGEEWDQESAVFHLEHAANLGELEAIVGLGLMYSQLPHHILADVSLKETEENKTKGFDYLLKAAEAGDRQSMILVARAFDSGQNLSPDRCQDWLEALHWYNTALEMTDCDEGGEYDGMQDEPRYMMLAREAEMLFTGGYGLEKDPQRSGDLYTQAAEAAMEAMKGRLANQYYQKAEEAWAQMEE
Chain of MAP kinase-activated protein kinase 2 (Homo sapiens) (P49137 whole entry, looked up): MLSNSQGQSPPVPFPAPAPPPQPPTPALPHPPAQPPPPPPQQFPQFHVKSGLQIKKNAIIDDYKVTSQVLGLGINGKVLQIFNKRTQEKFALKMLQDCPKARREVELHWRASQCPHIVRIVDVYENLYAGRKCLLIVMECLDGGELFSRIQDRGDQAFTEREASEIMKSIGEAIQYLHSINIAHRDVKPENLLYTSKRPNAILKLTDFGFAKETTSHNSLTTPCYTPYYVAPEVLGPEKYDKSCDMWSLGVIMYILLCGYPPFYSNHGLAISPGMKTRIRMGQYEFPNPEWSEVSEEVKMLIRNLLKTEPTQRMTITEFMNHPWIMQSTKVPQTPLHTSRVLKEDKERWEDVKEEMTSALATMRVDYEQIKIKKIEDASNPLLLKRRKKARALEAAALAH

Activity [1]: 68% | Activity [2]: 93% | Activity [3]: 108% | Activity [4]: 96% | Activity [5]: 101% | Activity [6]: 88% | Activity [7]: 111% | Activity [8]: 127% | Activity [9]: 94% | Activity [10]: 32% | Activity [11]: 102% | Activity [12]: 70% | Activity [13]: 116% | Activity [14]: 67% | Activity [15]: 107% | Activity [16]: 78% | Activity [17]: 85% | GI50 (RPMI-8226): 2120 nM | Activity [19]: 108% | GI50 (OVCAR-8): 1370 nM | Activity [20]: 94% | Activity [21]: 125% | Activity [22]: 62% | Activity [23]: 83% | Activity [24]: 105% | Activity [26]: 94% | Activity [27]: 98% | Activity [29]: 65% | Activity [31]: 73% | Activity [32]: 104% | Activity [33]: 87% | Activity [34]: 28% | Activity [35]: 93%
Compound: O=C1Nc2ncccc2/C1=C1/Nc2ncccc2C1=O
Activity [18]: 94% | GI50 (M14): 391 nM | Activity (MCF7): 18.57% | GI50 [25]: 2470 nM | Activity [28]: 114% | GI50 [30]: 2190 nM
